Measured values from ChEMBL document CHEMBL1139596, “Non-competitive inhibitors of metabotropic glutamate receptor 5 (mGluR5)” (Bioorg Med Chem Lett, 2005).

Columns and labels:
[1] = Inhibitory activity against metabotropic glutamate receptor 5 (mGluR5)
In short: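 Functional FLIPR assay in CHO cells transfected with mGlu5 receptor.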

[2] = target: Metabotropic glutamate receptor 5 (Homo sapiens) (UniProt P41594); experiment: Percent inhibition against metabotropic glutamate receptor 5 (mGluR5) at 10 uM
Chain of Metabotropic glutamate receptor 5 (Homo sapiens) (P41594 21-1212 limits assumed): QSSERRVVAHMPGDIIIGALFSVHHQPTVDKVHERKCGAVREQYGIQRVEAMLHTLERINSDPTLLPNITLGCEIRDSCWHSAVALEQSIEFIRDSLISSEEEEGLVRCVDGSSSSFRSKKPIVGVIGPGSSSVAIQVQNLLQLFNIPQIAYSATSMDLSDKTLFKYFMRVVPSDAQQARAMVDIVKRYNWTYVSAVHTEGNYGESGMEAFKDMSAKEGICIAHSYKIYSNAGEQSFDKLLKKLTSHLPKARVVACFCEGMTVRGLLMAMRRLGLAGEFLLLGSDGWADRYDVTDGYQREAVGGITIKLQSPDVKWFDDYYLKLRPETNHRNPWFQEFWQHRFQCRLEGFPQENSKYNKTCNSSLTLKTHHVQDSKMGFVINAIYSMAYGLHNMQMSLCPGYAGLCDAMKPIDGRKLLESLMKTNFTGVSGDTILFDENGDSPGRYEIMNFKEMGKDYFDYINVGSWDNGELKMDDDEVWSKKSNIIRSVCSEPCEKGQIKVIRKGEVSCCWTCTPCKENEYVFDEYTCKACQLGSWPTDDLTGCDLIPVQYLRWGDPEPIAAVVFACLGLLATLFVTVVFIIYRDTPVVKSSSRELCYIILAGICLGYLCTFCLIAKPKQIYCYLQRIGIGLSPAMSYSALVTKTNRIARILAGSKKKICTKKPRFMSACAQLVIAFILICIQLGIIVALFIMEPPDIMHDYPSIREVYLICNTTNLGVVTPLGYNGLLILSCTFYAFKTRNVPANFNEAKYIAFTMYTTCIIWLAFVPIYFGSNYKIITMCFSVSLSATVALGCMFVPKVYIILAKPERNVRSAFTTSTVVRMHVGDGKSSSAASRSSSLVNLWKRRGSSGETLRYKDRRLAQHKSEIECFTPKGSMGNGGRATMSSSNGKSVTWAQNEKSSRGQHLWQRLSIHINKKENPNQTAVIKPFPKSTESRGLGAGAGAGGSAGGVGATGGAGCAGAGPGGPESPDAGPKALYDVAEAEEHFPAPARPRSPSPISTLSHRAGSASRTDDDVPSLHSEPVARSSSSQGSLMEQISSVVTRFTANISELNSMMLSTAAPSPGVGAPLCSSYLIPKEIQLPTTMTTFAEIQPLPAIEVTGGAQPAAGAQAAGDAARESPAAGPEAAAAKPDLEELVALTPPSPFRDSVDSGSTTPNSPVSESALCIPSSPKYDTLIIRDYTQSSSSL

[3] = Half life was determined; 1-2h; assay type: ADME

Ki [1] [nM] | inhibition [2] [%] | also measured | SMILES
9480 |  |  | Cc1ccc(C(=O)COC(=O)c2ccc(N3C(=O)C4CC=CCC4C3=O)cc2)cc1 (stereo not drawn)
3790 |  |  | Cc1ccc(C(=O)COC(=O)c2ccc(N3C(=O)C4CC=CCC4C3=O)cc2)cc1[N+](=O)[O-] (stereo not drawn)
 | 38 |  | Cc1ccc(C(=O)COC(=O)c2ccc(N3CCCC3=O)cc2)cc1C
303 |  |  | O=C(COC(=O)c1ccc(N2C(=O)C3CC=CCC3C2=O)cc1)c1ccc2ccccc2c1 (stereo not drawn)
113 |  | half-life [3]: 2 h | Cc1ccc(C(=O)COC(=O)c2ccc(N3C(=O)C4CCC(C)CC4C3=O)cc2)cc1C (stereo not drawn)
 | < 35 |  | Cc1ccc(C2CN(C(=O)c3ccc(N4C(=O)C5CC=CCC5C4=O)cc3)CCO2)cc1C (stereo not drawn)
 | 28 |  | Cc1ccc2c(c1)C(=O)N(c1ccc(C(=O)OCC(=O)c3ccc(C)c(C)c3)cc1)C2=O
 | 41 |  | Cc1ccc(C(=O)COC(=O)c2ccc(N3C(=O)COCC3=O)cc2)cc1C
 | < 35 |  | Cc1ccc(CNC(=O)c2ccc(N3C(=O)C4CC=CCC4C3=O)cc2)cc1C (stereo not drawn)
6430 |  |  | CC1=C(C)C(=O)N(c2ccc(C(=O)OCC(=O)c3ccc(C)c(C)c3)cc2)C1=O
 | < 35 |  | Cc1ccc(NC(=O)Nc2ccc(N3C(=O)C4CC=CCC4C3=O)cc2)cc1C (stereo not drawn)
 | < 35 |  | Cc1ccc(OCCCNC(=O)c2ccc(N3C(=O)C4CC=CCC4C3=O)cc2)cc1C (stereo not drawn)
 | < 35 |  | Cc1ccc(C(=O)CNC(=O)c2ccc(N3C(=O)C4CC=CCC4C3=O)cc2)cc1C (stereo not drawn)
 | < 35 |  | Cc1ccc(CNC(=O)Nc2ccc(N3C(=O)C4CC=CCC4C3=O)cc2)cc1C (stereo not drawn)
3270 |  |  | Cc1ccc(C(=O)COC(=O)c2ccc(N3C(=O)CCCC3=O)cc2)cc1C
 | 10 |  | Cc1ccc(C(=O)COC(=O)c2ccc(N3C(=O)C4=C(CCC4)C3=O)cc2)cc1C
1600 |  |  | COc1ccc(C(=O)COC(=O)c2ccc(N3C(=O)C4CC=CCC4C3=O)cc2)cc1OC (stereo not drawn)
 | 39 |  | COc1ccc(C(=O)COC(=O)c2ccc(N3C(=O)C4CC=CCC4C3=O)cc2)cc1 (stereo not drawn)
401 |  |  | O=C(COC(=O)c1ccc(N2C(=O)C3CC=CCC3C2=O)cc1)c1ccc2c(c1)CCC2 (stereo not drawn)
1680 |  |  | COc1ccc(C(=O)COC(=O)c2ccc(N3C(=O)C4CC=CCC4C3=O)cc2)cc1[N+](=O)[O-] (stereo not drawn)
 | 21 |  | O=C(COC(=O)c1ccc(N2C(=O)C3CC=CCC3C2=O)cc1)c1ccc2c(c1)OCO2 (stereo not drawn)
3360 |  |  | O=C(COC(=O)c1ccc(N2C(=O)C3CC=CCC3C2=O)cc1)c1ccc(N2CCOCC2)cc1 (stereo not drawn)
 | < 35 |  | Cc1cc2c(cc1C)C(=O)N(NC(=O)c1ccc(N3C(=O)C4CC=CCC4C3=O)cc1)C2=O (stereo not drawn)
98 |  |  | Cc1ccc(C(=O)COC(=O)c2ccc(N3C(=O)C4CC(Br)C(Br)CC4C3=O)cc2)cc1C (stereo not drawn)
2040 |  |  | O=C(COC(=O)c1ccc(N2C(=O)C3CC=CCC3C2=O)cc1)c1ccc2c(c1)OCCO2 (stereo not drawn)
172 |  |  | Cc1ccc(C(=O)COC(=O)c2ccc(N3C(=O)C4CC=CCC4C3=O)cc2)cc1C (stereo not drawn)

Ki [1] [nM] | inhibition [2] [%] | also measured | SMILES
411 |  |  | Cc1ccc(C(=O)COC(=O)c2ccc(N3C(=O)CC(C)C3=O)cc2)cc1C (stereo not drawn)
506 |  | half-life [3]: 2 h | Cc1ccc(C(=O)COC(=O)c2ccc(N3C(=O)CCC3=O)cc2)cc1C
 | < 35 |  | Cc1ccc(C(=O)COCc2ccc(N3C(=O)C4CC=CCC4C3=O)cc2)cc1C (stereo not drawn)
1090 |  |  | O=C(COC(=O)c1ccc(N2C(=O)C3CC=CCC3C2=O)cc1)c1ccc(N2CCCC2)cc1 (stereo not drawn)
1010 |  |  | Cc1ccc(C(=O)COC(=O)c2ccc(N3C(=O)C4C5C=CC(C5)C4C3=O)cc2)cc1C (stereo not drawn)
 | < 35 |  | Cc1ccc(NC(=O)NCc2ccc(N3C(=O)C4CC=CCC4C3=O)cc2)cc1C (stereo not drawn)
190 |  |  | Cc1ccc(C(=O)COC(=O)c2ccc(N3C(=O)[C@H]4CCCC[C@H]4C3=O)cc2)cc1C
 | < 35 |  | Cc1ccc(NC(=O)c2ccc(N3C(=O)C4CC=CCC4C3=O)cc2)cc1C (stereo not drawn)
 | < 35 |  | Cc1ccc(C(=O)N2CCCN2C(=O)c2ccc(N3C(=O)C4CC=CCC4C3=O)cc2)cc1C (stereo not drawn)
 | < 35 |  | Cc1ccc(C(=O)CN(C)C(=O)c2ccc(N3C(=O)C4CC=CCC4C3=O)cc2)cc1C (stereo not drawn)
 | 34 |  | Cc1ccc(C(=O)COC(=O)c2ccc(NC(=O)C3CC=CCC3C(=O)O)cc2)cc1C (stereo not drawn)
4800 |  |  | CC1=CC(=O)N(c2ccc(C(=O)OCC(=O)c3ccc(C)c(C)c3)cc2)C1=O
 | 33 |  | Cc1ccc(C(=O)COC(=O)c2ccc(N3C(=O)c4ccncc4C3=O)cc2)cc1C
 | 32 |  | CC1(C)CCC(C)(C)c2cc(C(=O)COC(=O)c3ccc(N4C(=O)C5CC=CCC5C4=O)cc3)ccc21 (stereo not drawn)
 | < 35 |  | Cc1ccc(CCNC(=O)c2ccc(N3C(=O)C4CC=CCC4C3=O)cc2)cc1C (stereo not drawn)
 | < 35 |  | Cc1ccc(NCC(=O)Nc2ccc(N3C(=O)C4CC=CCC4C3=O)cc2)cc1C (stereo not drawn)
 | < 35 |  | Cc1ccc(OCCNC(=O)c2ccc(N3C(=O)C4CC=CCC4C3=O)cc2)cc1C (stereo not drawn)
150 |  |  | Cc1ccc(C(=O)COC(=O)c2ccc(N3C(=O)[C@@H]4CCCC[C@H]4C3=O)cc2)cc1C
18000 |  |  | O=C(COC(=O)c1ccc(N2C(=O)C3CC=CCC3C2=O)cc1)c1ccc(C2CCCCC2)cc1 (stereo not drawn)
216 |  |  | CC1=CCC2C(=O)N(c3ccc(C(=O)OCC(=O)c4ccc(C)c(C)c4)cc3)C(=O)C2C1 (stereo not drawn)
171 |  |  | O=C(COC(=O)c1ccc(N2C(=O)C3CC=CCC3C2=O)cc1)c1ccc2c(c1)CCCC2 (stereo not drawn)
 | < 35 |  | Cc1ccc(C(=O)NNC(=O)c2ccc(N3C(=O)C4CC=CCC4C3=O)cc2)cc1C (stereo not drawn)
1840 |  |  | Cc1ccc(C(=O)COC(=O)c2ccc(N3C(=O)CC(C)CC3=O)cc2)cc1C
 | 18 |  | O=C(COC(=O)c1ccc(N2C(=O)C3CC=CCC3C2=O)cc1)c1ccccc1 (stereo not drawn)
 | < 35 |  | Cc1ccc(C(=O)CN2C(=O)c3ccc(N4C(=O)C5CC=CCC5C4=O)cc3C2=O)cc1C (stereo not drawn)
